Tests used:
[1] = Chemical stability of the compound in phosphate buffer at pH 7.3; type: physicochemical
[2] = Half life of the compound in phosphate buffer at pH 7.3; type: physicochemical
OVCAR-3 [3] = assay: Cellular uptake in human OVCAR3 cells at 46.9 +/- 1.1 kBq/mL up to 90 mins by gamma counting; type: ADME, cell-based; conditions: ovcar-3, 1.5 h
Procedure, shortened: (§1)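 Time-course uptake of resolved 125I-labelled diastereomers in LS 174T (colorectal) or OVCAR-3 (ovarian) cells at the stated radioactive concentration; cell-associated radioactivity counted at each time point; mean and std dev, n = 3 per time.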

[4] = Cellular uptake in human LS 174T cells at 46.9 +/- 1.1 kBq/mL up to 90 mins by gamma counting; type: ADME, cell-based; conditions: ls174t, 1.5 h; procedure, shortened: as §1
[5] = Cellular uptake in human U87MG cells by gamma counting; type: ADME, cell-based; conditions: u-87mg atcc
OVCAR-3 [6] = assay: Cellular uptake in human OVCAR3 cells after 3 hrs by gamma counting; type: ADME, cell-based; conditions: ovcar-3, 3 h
Procedure, shortened: (§2)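 Concentration-dependent uptake: LS 174T or OVCAR-3 cells exposed to increasing concentrations of 125I-labelled diastereomers for 3 h; 131IUdR added to the medium as internal standard of proliferation; saturable uptake fitted to give Bmax as molecules/cell.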

[7] = Cytotoxicity against human LS 174T cells assessed as colony formation at 114.5 kBq/mL incubated for 4 hrs measured after 21 days by clonogenic assay; type: functional, LS174T
Procedure, shortened: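 LS 174T cells exposed 4 h to 114.5 kBq/mL 125I agent, cultured 24 h in nonradioactive medium, then harvested and plated; colonies counted after 21 days; surviving fraction = treated colonies / untreated control colonies.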

OVCAR-3 [8] = assay: Cellular uptake in human OVCAR3 cells at 46.9 +/- 1.1 kBq/mL after 90 mins by gamma counting; type: ADME, cell-based; conditions: ovcar-3, 1.5 h; procedure, shortened: as §1
[9] = Cellular uptake in human LS 174T cells at 46.9 +/- 1.1 kBq/mL after 90 mins by gamma counting; type: ADME, cell-based; conditions: ls174t, 1.5 h; procedure, shortened: as §1
[10] = Cellular uptake in human LS 174T cells after 3 hrs by gamma counting; type: ADME, cell-based; conditions: ls174t; procedure, shortened: as §2
[11] = Cellular uptake in human OVCAR3 cell cytoplasm assessed as per 10^3 cells after 1 hr by gamma counting; type: ADME, cell-based; conditions: ovcar-3, 1 h, 1 h
Procedure, shortened: (§3)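 OVCAR-3 cells incubated 1 h with 55.5 (0.04) kBq/mL 125I-labelled agent (diastereomer mixtures or resolved slow isomers); fractionated either immediately or after 24 h further growth in fresh nonradioactive medium; 125I in cytoplasm and nucleus counted as cpm/10^3 cells with std dev.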

[12] = Cellular uptake in human OVCAR3 cell cytoplasm assessed as per 10^3 cells after 24 hrs by gamma counting; type: ADME, cell-based; conditions: ovcar-3, 24 h, 24 h; procedure, shortened: as §3
[13] = Cellular uptake in human OVCAR3 cell nucleus assessed as per 10^3 cells after 1 hr by gamma counting; type: ADME, cell-based; conditions: ovcar-3, 1 h, 1 h; procedure, shortened: as §3
[14] = Cellular uptake in human OVCAR3 cell nucleus assessed as per 10^3 cells after 24 hrs by gamma counting; type: ADME, cell-based; conditions: ovcar-3, 24 h, 24 h; procedure, shortened: as §3
[15] = Cellular uptake in human LS 174T cells at 17.5 +/- 0.3 kBq/mL after 3 hrs by gamma counting; type: ADME, cell-based; conditions: ls174t; procedure, shortened: as §1
OVCAR-3 [16] = assay: Cellular uptake in human OVCAR3 cells at 16.7 +/- 1.2 kBq/mL after 3 hrs by gamma counting; type: ADME, cell-based; conditions: ovcar-3, 3 h; procedure, shortened: as §1
[17] = Cellular uptake in human LS 174T cells at 13.6 +/- 0.4 kBq/mL after 3 hrs by gamma counting; type: ADME, cell-based; conditions: ls174t; procedure, shortened: as §1
[18] = Cellular uptake in human LS 174T cells by gamma counting; type: ADME, cell-based; conditions: ls174t
OVCAR-3 [19] = assay: Cellular uptake in human OVCAR3 cells at 35.1 +/- 0.3 kBq/mL after 3 hrs by gamma counting; type: ADME, cell-based; conditions: ovcar-3, 3 h; procedure, shortened: as §1
[20] = Cellular uptake in human LS 174T cells at 35.1 +/- 0.3 kBq/mL after 3 hrs by gamma counting; type: ADME, cell-based; conditions: ls174t; procedure, shortened: as §1
OVCAR-3 [21] = assay: Cellular uptake in human OVCAR3 cells at 35.1 +/- 0.3 kBq/mL after 6 hrs by gamma counting; type: ADME, cell-based; conditions: ovcar-3, 6 h
Procedure, shortened: (§4)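 Time-course uptake in LS 174T or OVCAR-3 cells at 35.1±0.3 kBq/mL, continued to 6 h; cell-associated 125I counted; mean and std dev, n = 3 per time.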

[22] = Cellular uptake in human LS 174T cells at 35.1 +/- 0.3 kBq/mL after 6 hrs by gamma counting; type: ADME, cell-based; conditions: ls174t; procedure, shortened: as §4
Cholinesterase = Cholinesterase (Homo sapiens, UniProt P06276); assay: Inhibition of human BChE after 24 hrs by microplate reader method
[23] = Cellular uptake in human U87MG cell cytoplasm incubated for 1 hr followed by compound wash out measured after 24 hrs by gamma counting; type: ADME, cell-based; conditions: u-87mg atcc
Procedure, shortened: (§5)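 U-87 MG cells treated 1 h with 125I-labelled diastereomers, fractionated either immediately or after 24 h in fresh nonradioactive medium; 125I counted in cytoplasm, soluble nuclear fraction and DNA.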

[24] = Cellular uptake in human U87MG cell nucleus incubated for 1 hr followed by compound wash out measured after 24 hrs by gamma counting; type: ADME, cell-based; conditions: u-87mg atcc; procedure, shortened: as §5
[25] = Cellular uptake in human U87MG DNA incubated for 1 hr followed by compound wash out measured after 24 hrs by gamma counting; type: ADME, cell-based; conditions: u-87mg atcc; procedure, shortened: as §5

Cholinesterase, sequence (P06276 whole entry): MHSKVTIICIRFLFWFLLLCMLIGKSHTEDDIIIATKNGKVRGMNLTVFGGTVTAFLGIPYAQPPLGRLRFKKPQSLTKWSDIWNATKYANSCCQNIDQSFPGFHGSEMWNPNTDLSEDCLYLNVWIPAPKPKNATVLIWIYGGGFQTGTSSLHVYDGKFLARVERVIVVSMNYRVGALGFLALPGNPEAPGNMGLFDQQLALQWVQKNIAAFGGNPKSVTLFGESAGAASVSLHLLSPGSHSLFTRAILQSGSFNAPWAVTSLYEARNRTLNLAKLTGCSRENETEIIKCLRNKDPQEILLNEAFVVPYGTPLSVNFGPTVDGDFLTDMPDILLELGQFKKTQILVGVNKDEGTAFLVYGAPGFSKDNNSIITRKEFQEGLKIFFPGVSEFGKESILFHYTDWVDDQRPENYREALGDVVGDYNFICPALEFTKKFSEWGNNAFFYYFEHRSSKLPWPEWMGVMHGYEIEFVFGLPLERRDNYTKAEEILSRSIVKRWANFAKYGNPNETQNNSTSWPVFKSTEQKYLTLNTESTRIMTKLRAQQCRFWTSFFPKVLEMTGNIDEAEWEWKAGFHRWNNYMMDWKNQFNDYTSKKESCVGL

For `O=c1[nH]c(=O)n([C@H]2C[C@H](O)[C@@H](COP3(=O)OCc4ccccc4O3)O2)cc1[125I]` (stereo in doubt; form 1), the K [1] was 2.25 ×10⁻³ /min, the t1/2 [2] was 5.1 h and the Drug uptake (OVCAR-3 [3]) was “Active”. The Drug uptake [4] was “Active”, the Drug uptake [5] was “Dose-dependent effect” and the Drug uptake (OVCAR-3 [6]) was “Dose-dependent effect”. For the same compound, the Activity [7] was 60%, the Drug uptake (OVCAR-3 [8]) was “Active” and the Drug uptake [9] was “Active”. For the same compound, the Drug uptake [10] was “Dose-dependent effect”.

With `CC(C)(C)c1cc(C(C)(C)C)c2c(c1F)COP(=O)(OC[C@H]1O[C@@H](n3cc([125I])c(=O)[nH]c3=O)C[C@@H]1O)O2` (stereo in doubt) the Drug uptake [11] was 87.3 cpm, the Drug uptake [12] was 2.8 cpm and the Drug uptake [13] was 7.8 cpm. For the same compound, the Drug uptake [14] was 91.6 cpm and the Drug uptake [15] was “Active”.

With `CC(C)(C)c1cc(C(C)(C)C)c2c(c1F)COP(=O)(OC[C@H]1O[C@@H](n3cc([125I])c(=O)[nH]c3=O)C[C@@H]1O)O2` (some centres not stated) the Drug uptake (OVCAR-3 [16]) was “Active” and the Drug uptake [17] was “Active”.

For `Cc1cccc2c1OP(=O)(OC[C@H]1O[C@@H](n3cc([125I])c(=O)[nH]c3=O)C[C@@H]1O)OC2` (stereo in doubt; form 1), the K [1] was 5.44 ×10⁻⁴ /min, the t1/2 [2] was 21.2 h and the Drug uptake [18] was “Active”. For the same compound, the Drug uptake (OVCAR-3 [19]) was “Active”, the Drug uptake [20] was “Active” and the Drug uptake (OVCAR-3 [21]) was “Active”. For the same compound, the Drug uptake [22] was “Active”.

With `CC(C)(C)c1cc(C(C)(C)C)c2c(c1F)COP(=O)(O[C@H]1C[C@H](n3cc(I)c(=O)[nH]c3=O)O[C@@H]1CO)O2` (stereo in doubt; form 2) the K [1] was 6.67 ×10⁻⁴ /min, the t1/2 [2] was 17.3 h and the IC50 (Cholinesterase) was greater than 3 mM.

In the case of `CC(C)(C)c1cc(C(C)(C)C)c2c(c1F)COP(=O)(OC[C@H]1O[C@@H](n3cc([125I])c(=O)[nH]c3=O)C[C@@H]1F)O2` (stereo in doubt; form 1), the K [1] is reported as 3.01 ×10⁻⁴ /min, the t1/2 [2] is reported as 38.5 h and the Drug uptake [23] is reported as “Active”. For the same compound, the Drug uptake [24] was “Active” and the Drug uptake [25] was “Active”.

From ChEMBL document CHEMBL2146438, “Radiolabeled cyclosaligenyl monophosphates of 5-iodo-2'-deoxyuridine, 5-iodo-3'-fluoro-2',3'-dideoxyuridine, and 3'-fluorothymidine for molecular radiotherapy of cancer: synthesis and biological evaluation” (J Med Chem, 2012)
